Structures are written as SMILES. “Also recorded” adds a separate entry of the source.

Assay [1] deals with purified bovine brain tubulin. Briefly: Inhibition of tubulin polymerization. The class given is biochemical. Particulars: oxetane analogues compared with their ketone counterparts. Put shortly: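 Bovine brain tubulin at 1 mg/mL (10 μM) in 0.8 M monosodium glutamate (pH 6.6) with 4% (v/v) DMSO and varied test compound concentrations, preincubated 15 min at 30 °C without GTP. The mix was chilled to 0 °C, then GTP added (0.1 mM final), and warmed to 30 °C over about 30 s.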

Assay [2] has as its system PANC-1 cells. Kind of assay: Wound healing. Particulars: for Scratch gap closure: PANC-1 cells, 37 °C, 5% CO2; for PANC-1 cell migration in wound healing assay (in words): 0.5 and 1 μM. It is filed as cell-based, human. Summed up: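 PANC-1 cells in DMEM with 10% heat-inactivated FBS and 30 μg/mL gentamicin were seeded at about 1 × 10⁵ cells per well in 6-well plates and grown to 70–80% confluency. Each well was scratched with a sterile pipette tip, then medium and detached cells were removed. Duplicate wells received 0.5 or 1 μM test compound or control (final DMSO ≤0.2%). Closure was imaged by automated microscopy (4X) for 48 h.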

On to `COc1cc(C2(c3c(-c4ccccc4)[nH]c4cc(Cl)ccc34)COC2)cc(OC)c1OC` [Compound 5k, 6-Chloro-2-phenyl-3-(3-(3,4,5-trimethoxyphenyl)oxetan-3-yl)-1H-indole], for which the “Inhibition of tubulin polymerization (in words)” value (shortened to “Inhibition”) in assay [1] is on record as “at most weakly active as inhibitors of tubulin polymerization; also recorded: no significant tubulin assembly inhibition activity”.

With `COc1cc(C2(c3c(-c4ccccc4)[nH]c4c(OC)cccc34)COC2)cc(OC)c1OC` [Compound 5h, 7-Methoxy-2-phenyl-3-(3-(3,4,5-trimethoxyphenyl)oxetan-3-yl)-1H-indole], the figures for the Scratch gap closure entry in assay [2] (0.5 μM compound) and in assay [2] (1 μM compound) were “gap is not closed after 48 h” and “gap remains open after 48 h”, respectively. In addition, in assay [2], the “PANC-1 cell migration in wound healing assay (in words)” value is on record as “inhibited PANC-1 cell migration”. Moreover, the “Inhibition” value in assay [1] was “at most weakly active as inhibitors of tubulin polymerization; also recorded: no significant tubulin assembly inhibition activity”.

`COc1ccc2c(C3(c4cc(OC)c(OC)c(OC)c4)COC3)c(-c3ccc(OC)c(O)c3)[nH]c2c1` [Compound 5m, 2-Methoxy-5-(6-methoxy-3-(3-(3,4,5-trimethoxyphenyl)oxetan-3-yl)-1H-indol-2-yl)phenol]: in assay [1], the “Inhibition” value is “at most weakly active as inhibitors of tubulin polymerization; also recorded: no significant tubulin assembly inhibition activity”.

Turning to `COc1ccc2[nH]c(-c3ccccc3)c(C3(c4cc(OC)c(OC)c(OC)c4)COC3)c2c1` [Compound 5l, 5-Methoxy-2-phenyl-3-(3-(3,4,5-trimethoxyphenyl)oxetan-3-yl)-1H-indole], the “Inhibition” value in assay [1] was “at most weakly active as inhibitors of tubulin polymerization; also recorded: no significant tubulin assembly inhibition activity”.

Consider `COc1cc(C2(c3c(-c4ccccc4)[nH]c4cc(Br)ccc34)COC2)cc(OC)c1OC` [Compound 5c, 6-Bromo-2-phenyl-3-(3-(3,4,5-trimethoxyphenyl)oxetan-3-yl)-1H-indole], for which the Scratch gap closure entry in assay [2] (0.5 μM compound) is listed as “gap is not completely closed after 40 h”; in assay [2] (1 μM compound) it was “gap remains open after 40 h”. Also, in assay [2], the “PANC-1 cell migration in wound healing assay (in words)” value is “inhibited PANC-1 cell migration”. Moreover, the “Inhibition” value in assay [1] is “at most weakly active as inhibitors of tubulin polymerization; also recorded: no significant tubulin assembly inhibition activity”.

For the origin of these results see article PMC10848874 (Bioorganic & medicinal chemistry, 2023).
